Source: ChEMBL document CHEMBL1143617, “Potential antitumor agents. 37. Synthesis and antitumor activity of guanylhydrazones from imidazo[2,1-b]thiazoles and from the new heterocyclic system thiazolo[2',3':2,3]imidazo[4,5-c]quinoline” (2005)

Tests used:
[1] = test system: Panel NCI-60 (60 carcinoma cell lines); experiment: Cytostatic effect against human cancer cell line; (Range=-4.01 to -5.65); assay type: functional; details: read-out: Log TGI (converted)
Outline: (§1)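 NCI 60 human tumour cell line panel, entered after a three-cell-line prescreen. Five concentrations at 10-fold dilutions: 10-4, 10-5, 10-6, 10^-7 and 10^-8 M. Results given as log values of growth inhibitory power (GI50) and cytostatic effect.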

[2] = test system: Panel NCI-60 (60 carcinoma cell lines); experiment: Growth inhibitory power against human cancer cell line; (Range=-4.04 to -6.08); assay type: functional; outline: as §1
[3] = test system: Panel NCI-60 (60 carcinoma cell lines); experiment: Cytotoxic effect against human cancer cell line; (Range=-4.01 to -5.01); assay type: functional
Outline: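 NCI 60-cell-line panel, tested at five 10-fold dilutions from 10^-4 M down to 10^-8 M. Results are expressed as log values of growth inhibitory power (GI50) and cytostatic effect.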

Rattus norvegicus [4] = species: Rattus norvegicus; experiment: Inhibitory effect on mitochondrial respiration in coupled rat liver mitochondria at 35 uM concentration measured as succinate-O2 activity adding succinate; State 4
Rattus norvegicus [5] = species: Rattus norvegicus; experiment: Compound was tested against rat liver mitochondria respiration; Activity as respiratory control index measured as succinate-O2 activity adding succinate; assay type: functional
Outline: (§2)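 Isolated coupled rat liver mitochondria; compound at 35 µM. Oxygen consumption was measured polarographically with a Clark electrode. Reactions were started with a saturating amount of substrate: glutamate/malate (NADH-O2), succinate (succinate-O2) or ascorbate/TMPD (Complex IV). The uncoupled rate was obtained by adding 2,4-dinitrophenol. The respiratory control index was also derived. Rates are in ngA oxygen/min/mg protein, mean of five and eight independent measures.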

Rattus norvegicus [6] = species: Rattus norvegicus; experiment: Inhibitory effect on mitochondrial respiration in coupled rat liver mitochondria at 35 uM concentration measured as NADH-O2 activity adding glutamate/malate; State 3
Rattus norvegicus [7] = species: Rattus norvegicus; experiment: Inhibitory effect on mitochondrial respiration in coupled rat liver mitochondria at 35 uM concentration measured as TMPD test complex IV activity adding ascorbate; State 3
Rattus norvegicus [8] = species: Rattus norvegicus; experiment: Inhibitory effect on mitochondrial respiration in coupled rat liver mitochondria at 35 uM concentration measured as succinate-O2 activity adding succinate; State 3
Rattus norvegicus [9] = species: Rattus norvegicus; experiment: Inhibitory effect on mitochondrial respiration in […]-uncoupled rat liver mitochondria; Activity measured as succinate-O2 activity adding succinate; assay type: functional; outline: as §2
Rattus norvegicus [10] = species: Rattus norvegicus; experiment: Inhibitory effect on mitochondrial respiration in […]-uncoupled rat liver mitochondria; Activity measured as NADH-O2 activity adding glutamate/malate; assay type: functional; outline: as §2
Rattus norvegicus [11] = species: Rattus norvegicus; experiment: Compound was tested against rat liver mitochondria respiration; Activity as respiratory control index measured as NADH-O2 activity adding glutamate/malate; assay type: functional; outline: as §2
Rattus norvegicus [12] = species: Rattus norvegicus; experiment: Inhibitory effect on mitochondrial respiration in coupled rat liver mitochondria at 35 uM concentration measured as NADH-O2 activity adding glutamate/malate; State 4
Rattus norvegicus [13] = species: Rattus norvegicus; experiment: Inhibitory effect on mitochondrial respiration in […]-uncoupled rat liver mitochondria; Activity measured as TMPD test complex IV activity adding ascorbate; assay type: functional; outline: as §2
Rattus norvegicus [14] = species: Rattus norvegicus; experiment: Compound was tested against rat liver mitochondria respiration; Activity as respiratory control index measured as TMPD test complex IV activity adding ascorbate; assay type: functional; outline: as §2
Rattus norvegicus [15] = species: Rattus norvegicus; experiment: Inhibitory effect on mitochondrial respiration in coupled rat liver mitochondria at 35 uM concentration measured as TMPD test complex IV activity adding ascorbate; State 4
RXF 393 = experiment: Growth inhibitory power against human renal (RXF 393) cell line; assay type: functional; outline: as §1
COLO 205 = experiment: Growth inhibitory power against human colon (COLO 205) cell line; assay type: functional; outline: as §1
K562 = experiment: Growth inhibitory power against human leukemia (K-562)cell line; assay type: functional; outline: as §1
OVCAR-3 = experiment: Growth inhibitory power against human ovarian (OVCAR-3) cell line cell line; assay type: functional; outline: as §1

SMILES: COc1ccc(-c2nc3sccn3c2/C=N/N=C(N)N)cc1OC
- TGI [1]: < 2240 nM
- GI50 [2]: < 832 nM
- LC50 (50% lethal concentration) [3]: < 9770 nM

SMILES: COc1ccc(OC)c([N+](=O)[O-])c1-c1nc2sc(C)c(C)n2c1/C=N/N=C(N)N
- TGI [1]: < 2240 nM
- GI50 [2]: < 832 nM
- LC50 (50% lethal concentration) [3]: < 9770 nM

SMILES: COc1cc(-c2nc3sccn3c2/C=N/N=C(N)N)c([N+](=O)[O-])cc1OC
- TGI [1]: < 2240 nM
- GI50 [2]: < 832 nM
- LC50 (50% lethal concentration) [3]: < 9770 nM

SMILES: COc1cc([N+](=O)[O-])c(OC)cc1-c1nc2scc(C)n2c1/C=N/N=C(N)N
- TGI [1]: < 2240 nM
- GI50 [2]: < 832 nM
- LC50 (50% lethal concentration) [3]: < 9770 nM

SMILES: COc1cc([N+](=O)[O-])c(OC)cc1-c1nc2sc(C)cn2c1/C=N/N=C(N)N
- TGI [1]: < 2240 nM
- GI50 [2]: < 832 nM
- LC50 (50% lethal concentration) [3]: < 9770 nM

SMILES: O=C1C=CC(=O)c2c1ncc1c2nc2sccn21
- TGI [1]: < 2240 nM
- GI50 [2]: < 832 nM
- LC50 (50% lethal concentration) [3]: < 9770 nM

SMILES: COc1ccc(OC)c([N+](=O)[O-])c1-c1nc2scc(C)n2c1/C=N/N=C(N)N
- TGI [1]: < 2240 nM
- GI50 [2]: < 832 nM
- LC50 (50% lethal concentration) [3]: < 9770 nM

SMILES: COc1ccc(OC)c([N+](=O)[O-])c1-c1nc2sc(C)cn2c1/C=N/N=C(N)N
- TGI [1]: < 2240 nM
- GI50 [2]: < 832 nM
- LC50 (50% lethal concentration) [3]: < 9770 nM

SMILES: COc1ccc(OC)c([N+](=O)[O-])c1-c1nc2n(c1/C=N/N=C(N)N)CCS2
- TGI [1]: < 2240 nM
- GI50 [2]: < 832 nM
- LC50 (50% lethal concentration) [3]: < 9770 nM

SMILES: COc1ccc(OC)c(-c2nc3sccn3c2/C=N/N=C(N)N)c1
- TGI [1]: < 2240 nM
- GI50 [2]: < 832 nM
- LC50 (50% lethal concentration) [3]: < 9770 nM

SMILES: COc1cc([N+](=O)[O-])c(OC)cc1-c1nc2sc(C)c(C)n2c1/C=N/N=C(N)N
- TGI [1]: < 2240 nM
- GI50 [2]: < 832 nM
- LC50 (50% lethal concentration) [3]: < 9770 nM

SMILES: COc1cc([N+](=O)[O-])c(OC)cc1-c1nc2n(c1/C=N/N=C(N)N)CCS2
- TGI [1]: < 2240 nM
- GI50 [2]: < 832 nM
- LC50 (50% lethal concentration) [3]: < 9770 nM

SMILES: COc1cc([N+](=O)[O-])c(OC)cc1-c1nc2sccn2c1/C=N/NC(=N)N
- TGI [1]: < 2240 nM
- GI50 [2]: < 832 nM
- LC50 (50% lethal concentration) [3]: < 9770 nM

SMILES: COc1cc(OC)c([N+](=O)[O-])cc1-c1nc2sccn2c1/C=N/N=C(N)N
- TGI [1]: < 2240 nM
- GI50 [2]: < 832 nM
- LC50 (50% lethal concentration) [3]: < 9770 nM

SMILES: CC(/C=N/NC(=N)N)=N/NC(=N)N
- Actvity (ngAoxigen/min/mg of RLM) (Rattus norvegicus [4]): 39.2
- Actvity (Rattus norvegicus [5]): 3.7
- Actvity (ngAoxigen/min/mg of RLM) (Rattus norvegicus [6]): 80
- Actvity (ngAoxigen/min/mg of RLM) (Rattus norvegicus [7]): 128
- Actvity (ngAoxigen/min/mg of RLM) (Rattus norvegicus [8]): 141
- Actvity (ngAoxigen/min/mg of RLM) (Rattus norvegicus [9]): 169
- Actvity (ngAoxigen/min/mg of RLM) (Rattus norvegicus [10]): 106
- Actvity (Rattus norvegicus [11]): 4.9
- Actvity (ngAoxigen/min/mg of RLM) (Rattus norvegicus [12]): 17.9
- Actvity (ngAoxigen/min/mg of RLM) (Rattus norvegicus [13]): 156
- Actvity (Rattus norvegicus [14]): 1.7
- Actvity (ngAoxigen/min/mg of RLM) (Rattus norvegicus [15]): 91.1

SMILES: N=C(N)N/N=C/c1c(-c2cc(O)ccc2O)nc2sccn12
- TGI [1]: < 2240 nM
- GI50 [2]: < 832 nM
- LC50 (50% lethal concentration) [3]: < 9770 nM

SMILES: COc1ccc(OC)c([N+](=O)[O-])c1-c1nc2sccn2c1/C=N/N=C(N)N
- TGI [1]: < 2240 nM
- GI50 [2]: < 832 nM
- LC50 (50% lethal concentration) [3]: < 9770 nM

SMILES: N=C(N)/N=N/c1ccc(NNC(=N)N)c2ncc3c(nc4sccn43)c12
- TGI [1]: < 2240 nM
- GI50 [2]: < 832 nM
- LC50 (50% lethal concentration) [3]: < 9770 nM

SMILES: N=C(N)N/N=C/c1c(-c2ccc(O)c(O)c2)nc2sccn12
- TGI [1]: < 2240 nM
- GI50 [2]: < 832 nM
- LC50 (50% lethal concentration) [3]: < 9770 nM

SMILES: COc1ccc(OC)c2c1ncc1c2nc2sccn21
- TGI [1]: < 2240 nM
- GI50 [2]: < 832 nM
- LC50 (50% lethal concentration) [3]: < 9770 nM

SMILES: COc1ccc(OC)c([N+](=O)[O-])c1-c1nc2sc(Cl)cn2c1/C=N/N=C(N)N
- TGI [1]: < 2240 nM
- GI50 [2]: < 832 nM
- LC50 (50% lethal concentration) [3]: < 9770 nM

SMILES: COc1cc([N+](=O)[O-])c(OC)cc1-c1nc2sc(Cl)cn2c1/C=N/N=C(N)N
- Actvity (ngAoxigen/min/mg of RLM) (Rattus norvegicus [4]): 33.4
- GI50 (RXF 393): 1450 nM
- GI50 (COLO 205): 1550 nM
- Actvity (Rattus norvegicus [5]): 1.7
- GI50 (K562): 1910 nM
- Actvity (ngAoxigen/min/mg of RLM) (Rattus norvegicus [6]): 47.7
- Actvity (ngAoxigen/min/mg of RLM) (Rattus norvegicus [7]): 142
- Actvity (ngAoxigen/min/mg of RLM) (Rattus norvegicus [8]): 54.9
- Actvity (ngAoxigen/min/mg of RLM) (Rattus norvegicus [9]): 81.7
- Actvity (ngAoxigen/min/mg of RLM) (Rattus norvegicus [10]): 74.2
- Actvity (Rattus norvegicus [11]): 2.3
- Actvity (ngAoxigen/min/mg of RLM) (Rattus norvegicus [12]): 23.1
- Actvity (ngAoxigen/min/mg of RLM) (Rattus norvegicus [13]): 158
- Actvity (Rattus norvegicus [14]): 1.5
- Actvity (ngAoxigen/min/mg of RLM) (Rattus norvegicus [15]): 98
- GI50 (OVCAR-3): 589 nM

SMILES: CCCc1cn2c(/C=N/N=C(N)N)c(-c3c(OC)ccc(OC)c3[N+](=O)[O-])nc2s1
- TGI [1]: < 2240 nM
- GI50 [2]: < 832 nM
- LC50 (50% lethal concentration) [3]: < 9770 nM

SMILES: COc1cc2ncc3c(nc4sccn43)c2cc1OC
- TGI [1]: < 2240 nM
- GI50 [2]: < 832 nM
- LC50 (50% lethal concentration) [3]: < 9770 nM
